Laboratory results published in ChEMBL document CHEMBL6083194, “Discovery and evaluation of 3-(2-isocyanobenzyl)-1H-indole derivatives as potential quorum sensing inhibitors for the control of Pseudomonas aeruginosa infections in vitro” (RSC Med Chem, 2024).
Converted amounts (≈) assume the structure as drawn. The source made the active and inactive calls. The rule behind the calls is not given here.

Legend:
[1] = Inhibition of quorum sensing system in Pseudomonas aeruginosa PAO1
Method in brief: (§1)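 Plate screen. CV026 grown overnight in LB with 50 μg ml−1 kanamycin; 15 μl seeded into 15 ml LB agar (1.0% agarose) containing 20 μM C4-HSL. PAO1 plates run in parallel. Test colonies inoculated by toothpick, incubated overnight at 37 °C. Ring of colourless viable cells around the colony scored as inhibition.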

[2] = Inhibition of quorum sensing system in Chromobacterium violaceum CV026; method in brief: as §1
Pseudomonas aeruginosa [3] = experiment: Inhibition of biofilm formation in Pseudomonas aeruginosa PAO1 incubated for 24 hrs crystal violet staining based SEM assay; type: functional, organism-based
Pseudomonas aeruginosa [4] = experiment: Inhibition of biofilm formation in Pseudomonas aeruginosa PAO1 at 1/2 times MIC incubated for 24 hrs crystal violet staining based SEM assay; type: functional
Pseudomonas aeruginosa [5] = experiment: Inhibition of pyocyanin production in Pseudomonas aeruginosa PAO1 at 1/2 time MIC incubated for 18 hrs; type: functional
Method in brief: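 Overnight PAO1 in LB diluted to OD600 = 0.05, subcultured 5–7 h to mid-log, rediluted to OD600 = 0.05. 5 mL with compound grown 18 h at 37 °C, 200 rpm. Supernatant extracted with 3 mL chloroform, back-extracted into 0.2 M HCl, absorbance at 520 nm.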

Pseudomonas aeruginosa [6] = experiment: Inhibition of rhamnolipid production in Pseudomonas aeruginosa PAO1 at 1/2 to 1/4 times MIC by orcinol method; type: functional, organism-based
Method in brief: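 Overnight PAO1 diluted 1:100 into LB with compound, 37 °C, 180 rpm; DMSO control. Supernatant (100 μL) mixed with 900 μL 0.19% orcinol in 53% H2SO4, heated 30 min at 80 °C, cooled, read at 421 nm.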

Pseudomonas aeruginosa [7] = experiment: Antibacterial activity against Pseudomonas aeruginosa PAO1 by serial dilution method; type: functional
Method in brief: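 PAO1 in LB, 37 °C. MIC by CLSI 2-fold serial dilution in Mueller–Hinton broth, inoculum 1–5 × 10^5 CFU mL−1, DMSO stocks. Growth curves: overnight culture diluted to OD600 = 0.05, subcultured to mid-log, rediluted to OD600 = 0.05, 3 mL with compound; OD620 read at 1, 3, 5, 7, 9, 11 and 24 h at 37 °C; DMSO negative control.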

Pseudomonas aeruginosa [8] = experiment: Inhibition of biofilm formation in Pseudomonas aeruginosa PAO1 at 1/4 times MIC incubated for 24 hrs crystal violet staining based SEM assay; type: functional

inhibition [1]	inhibition [2]	MIC (Pseudomonas aeruginosa [7])	Compound	inhibition (Pseudomonas aeruginosa [3])	inhibition (INH) (Pseudomonas aeruginosa [4])	inhibition (Pseudomonas aeruginosa [5])	inhibition (INH) (Pseudomonas aeruginosa [5])	inhibition (Pseudomonas aeruginosa [6])	inhibition (INH) (Pseudomonas aeruginosa [8])
Active; Strong Inhibition Observed	Active; Showed Higher Activity		Cc1cccc(Cc2c[nH]c3ccccc23)c1C#N	Dose-dependent-effect	27%	Active			
			N#Cc1ccccc1Cc1c[nH]c2cccc(F)c12	Dose-dependent-effect	35%	Active			
Active; Strong Inhibition Observed	Active; Showed Higher Activity		N#Cc1ccccc1Cc1c[nH]c2ccc(Br)cc12	Dose-dependent-effect	39%		64%		
Active; Strong Inhibition Observed	Active	12 µg/mL (≈ 47.9 µM)	N#Cc1ccc(F)cc1Cc1c[nH]c2ccccc12	Dose-dependent-effect	19%	Active; Showed Higher Activity Than Positive Control Rsv		Active	
Active	Active; Showed Higher Activity		N#Cc1ccccc1Cc1c[nH]c2ccc(Cl)cc12	Dose-dependent-effect	11%	Active			
Active; Strong Inhibition Observed			Cc1ccc(C#N)c(Cc2c[nH]c3ccccc23)c1	Dose-dependent-effect	24%	Active			
			Cn1cc(Cc2ccccc2C#N)c2ccccc21	Dose-dependent-effect		Active			
Active	Active; Showed Higher Activity		Cc1ccc2c(Cc3ccccc3C#N)c[nH]c2c1	Dose-dependent-effect	7%	Active; Showed Higher Activity Than Positive Control Rsv			
Active; Strong Inhibition Observed	Active; Showed Higher Activity	96 µg/mL (≈ 413 µM)	N#Cc1ccccc1Cc1c[nH]c2ccccc12	Dose-dependent-effect	38%	Active; Showed Higher Activity Than Positive Control Rsv		Active	15%
Active; Strong Inhibition Observed			CC(c1ccccc1C#N)c1c[nH]c2ccccc12 (configuration not stated)	Dose-dependent-effect		Active			
Active			N#Cc1ccc(Cl)cc1Cc1c[nH]c2ccccc12	Dose-dependent-effect	56%	Active			
			Cc1c(Cc2ccccc2C#N)c2ccccc2n1C(=O)OC(C)(C)C	Dose-dependent-effect		Active			
			N#Cc1ccccc1Cc1ccccc1	Dose-dependent-effect		Active			
Active; Strong Inhibition Observed			COc1cccc2[nH]cc(Cc3ccccc3C#N)c12	Dose-dependent-effect	21%	Active			
Active; Strong Inhibition Observed	Active; Showed Higher Activity		N#Cc1cccc(F)c1Cc1c[nH]c2ccccc12	Dose-dependent-effect	49%	Active			
Active	Active; Showed Higher Activity		Cc1cccc2c(Cc3ccccc3C#N)c[nH]c12	Dose-dependent-effect	40%	Active			
			CC(C)(C)OC(=O)n1c(-c2ccccc2)c(Cc2ccccc2C#N)c2ccccc21	Dose-dependent-effect		Active; Showed Higher Activity Than Positive Control Rsv			

inhibition [1]	inhibition [2]	MIC (Pseudomonas aeruginosa [7])	Compound	inhibition (Pseudomonas aeruginosa [3])	inhibition (INH) (Pseudomonas aeruginosa [4])	inhibition (Pseudomonas aeruginosa [5])	inhibition (INH) (Pseudomonas aeruginosa [5])	inhibition (Pseudomonas aeruginosa [6])	inhibition (INH) (Pseudomonas aeruginosa [8])
Active			Cc1[nH]c2ccccc2c1Cc1ccccc1C#N	Dose-dependent-effect	13%	Active			
	Active; Showed Higher Activity		Nc1ccccc1Cc1c[nH]c2ccccc12	Dose-dependent-effect		Active; Showed Higher Activity Than Positive Control Rsv			
Active	Active		N#Cc1ccc(Br)cc1Cc1c[nH]c2ccccc12	Dose-dependent-effect	21%	Active			
Active	Active		Cc1ccc2[nH]cc(Cc3ccccc3C#N)c2c1	Dose-dependent-effect	50%	Active			
Active	Active; Showed Higher Activity		Cc1cccc2[nH]cc(Cc3ccccc3C#N)c12	Dose-dependent-effect	17%	Active; Showed Higher Activity Than Positive Control Rsv			
Active; Strong Inhibition Observed			CCOC(=O)C(C#N)Cc1c[nH]c2ccccc12 (configuration not stated)	Dose-dependent-effect		Active			
Active; Strong Inhibition Observed			Cc1ccc(Cc2c[nH]c3ccccc23)c(C#N)c1	Dose-dependent-effect	1%		60%		
Active; Strong Inhibition Observed	Active		N#Cc1c(Cl)cccc1Cc1c[nH]c2ccccc12	Dose-dependent-effect	1%	Active			
			N#Cc1ccccc1Cc1c[nH]c2cc(Br)ccc12	Dose-dependent-effect	21%	Active			
	Active		CCOC(=O)C(C#N)c1c[nH]c2ccccc12 (configuration not stated)	Dose-dependent-effect		Active			
Active; Strong Inhibition Observed	Active; Showed Higher Activity		N#CCCc1c[nH]c2ccccc12	Dose-dependent-effect		Active			9%
Active; Strong Inhibition Observed	Active; Showed Higher Activity	48 µg/mL (≈ 192 µM)	N#Cc1cc(F)ccc1Cc1c[nH]c2ccccc12	Dose-dependent-effect	19%	Active; Showed Higher Activity Than Positive Control Rsv		Active	
	Active; Showed Higher Activity		CCc1ccccc1C#N	Dose-dependent-effect		Active			12%
Active; Strong Inhibition Observed	Active		Cc1[nH]c2ccccc2c1CCc1ccccc1C#N	Dose-dependent-effect		Active			
Active			N#Cc1ccccc1Cc1c[nH]c2cc(Cl)ccc12	Dose-dependent-effect	26%	Active			
Active; Strong Inhibition Observed	Active; Showed Higher Activity	24 µg/mL (≈ 90 µM)	N#Cc1cccc(Cl)c1Cc1c[nH]c2ccccc12	Dose-dependent-effect	4%	Active; Showed Higher Activity Than Positive Control Rsv		Active	
